# From ChEMBL document CHEMBL1127795, “Small-molecule immunostimulants. Synthesis and activity of 7,8-disubstituted guanosines and structurally related compounds” (1994)
# Tests used:
# Mus musculus [1] = species: Mus musculus; test: Ability to act as B-cell mitogens; format: functional; conditions: read-out: ED50 (the source's name)
# How it was run: (§1)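 CBA/CaJ mouse spleen cells (1 × 10⁵/0.2 mL) exposed to graded compound concentrations, dissolved in water or DMSO and diluted in medium, for 24 h. [³H]thymidine then added for a further 24 h; incorporation by scintillation counting. ED50 and maximal response expressed relative to a concurrently run standard (loxoribine in most cases).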
# YAC-1 [2] = test: Percent of maximum response was tested for its ability to stimulate the natural killer response in murine in vitro cell assays; format: functional, Mus musculus
# YAC-1 [3] = test: Stimulation of natural killer (NK) response in Yac-1 cell line (mouse, lymphoma); format: functional; conditions: read-out: ED50 (the source's name)
# Mus musculus [4] = species: Mus musculus; test: Augment antibody response of B cells to sheep red blood cell (SRBC) challenge (adjuvanticity); format: functional; conditions: read-out: ED50 (the source's name)
# How it was run: (§2)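 CBA/CaJ spleen cells depleted of T cells with anti-T cell monoclonal antibody (1:1000, 30 min, 4 °C) then complement (37 °C, 45 min). Cultured ± 0.1% SRBC antigen in serum-containing medium with compound from zero to 10⁻³ M for 4 d. Plaque-forming cells counted in agarose with guinea pig complement. ED50 and maximal response relative to a concurrent standard.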
# Mus musculus [5] = species: Mus musculus; test: Percent of maximum response was tested for its ability to act as B-cell mitogens (mitogenicity); format: functional; how it was run: as §1
# Mus musculus [6] = species: Mus musculus; test: Percent of maximum response was tested to augment the antibody response of B cells to sheep red blood cell challenge; format: functional; how it was run: as §2
EC50 (Mus musculus [1]) [µM],SMILES,Max response (YAC-1 [2]) [%],EC50 (YAC-1 [3]) [µM],EC50 (Mus musculus [4]) [µM],Max response (Mus musculus [5]) [%],Max response (Mus musculus [6]) [%]
295,C=CCn1c(=S)n(C2OC(COC(C)=O)[C@@H](OC(C)=O)[C@H]2OC(C)=O)c2nc(NC(C)=O)nc(O)c21 (stereo partly specified),77,5,7,134,60
233,C=CCn1c(=O)n(C2OC(CO)[C@@H](O)C2O)c2nc(N)nc(O)c21 (stereo partly specified),68,60,17,76,143
–,Cn1c(=O)n([C@@H]2O[C@H](CO)[C@H]3OC(C)(C)O[C@H]32)c2nc(N)nc(O)c21,–,–,168,17,193
2400,COc1ccc(Cn2c(=O)n(C3OC(CO)[C@@H](O)[C@H]3O)c3nc(N)nc(O)c32)cc1 (stereo partly specified),–,–,135,14,44
100,CCCCn1c(=O)n(C2OC(CO)[C@@H](O)[C@H]2O)c2nc(N)nc(O)c21 (stereo partly specified),–,–,11,70,86
47,C=CCn1c(=O)n([C@@H]2O[C@H](CO)[C@H]3OC(=O)O[C@H]32)c2nc(N)nc(O)c21,90,20,3,97,50
34,C=CCn1c(=S)n(C2OC(COC(C)=O)[C@@H](OC(C)=O)[C@H]2OC(C)=O)c2nc(N)nc(O)c21 (stereo partly specified),–,–,5,96,141
117,NC(=O)Cn1c(=O)n(C2OC(CO)[C@@H](O)[C@H]2O)c2nc(N)nc(O)c21 (stereo partly specified),42,90,190,72,32
120,Cn1c(=O)n(C2OC(CO)[C@@H](O)[C@H]2O)c2nc(N)nc(O)c21 (stereo partly specified),72,56,10,100,99
–,Nc1nc(O)c2c(n1)n(C1OC(CO)[C@@H](O)[C@H]1O)c(=O)n2CCCl (stereo partly specified),83,19,4,–,101
11,C=CCn1c(=O)n(CCCC)c2nc(N)nc(O)c21,21,4,2,36,77
630,CCOC(=O)Cn1c(=O)n(C2OC(CO)[C@@H](O)[C@H]2O)c2nc(N)nc(O)c21 (stereo partly specified),–,–,48,58,86
–,Nc1nc(O)c2c(n1)n(C1OC(CO)[C@@H](O)[C@H]1O)c(=O)n2CC(O)CO (stereo partly specified),–,–,45,–,136
–,CCn1c(=O)n(C2OC(CO)[C@@H](O)[C@H]2O)c2nc(N)nc(O)c21 (stereo partly specified),–,–,15,82,82
–,C=CCn1/c(=N\C#N)n([C@H]2OC(CO)[C@@H](O)[C@H]2O)c2nc(N)nc(O)c21 (stereo partly specified),–,–,156,–,85
4500,Nc1nc(O)c2c(n1)n(C1OC(CO)[C@@H](O)[C@H]1O)c(=O)n2C/C=C/c1ccccc1 (stereo partly specified),–,–,103,5,73
13,C=CCn1c(=S)n(COCCO)c2nc(N)nc(O)c21,28,55,14,7,9
–,C=CCn1c(=O)n(C2CN(C(c3ccccc3)c3ccccc3)CC(CO)O2)c2nc(N)nc(O)c21 (stereo unspecified),46,12,–,–,–
45,C=CCn1c(=S)n([C@@H]2O[C@H](CO)[C@H]3OC(C)(C)O[C@H]32)c2nc(N)nc(O)c21,30,40,55,9,89

EC50 (Mus musculus [1]) [µM],SMILES,Max response (YAC-1 [2]) [%],EC50 (YAC-1 [3]) [µM],EC50 (Mus musculus [4]) [µM],Max response (Mus musculus [5]) [%],Max response (Mus musculus [6]) [%]
532,Nc1nc(O)c2nc(S)n([C@@H]3O[C@H](CO)[C@@H](O)[C@H]3O)c2n1,–,–,50,100,100
–,Nc1nc(O)c2c(n1)n(C1OC(CO)[C@@H](O)[C@H]1O)c(=O)n2CC(O)CSc1ccccc1 (stereo partly specified),–,–,142,–,12
600,CCCCCCn1c(=O)n(C2OC(CO)[C@@H](O)[C@H]2O)c2nc(N)nc(O)c21 (stereo partly specified),–,–,–,11,–
–,C=CCn1c(=O)n(Cc2ccccc2)c2nc(N)nc(O)c21,–,–,5,–,25
–,Nc1nc(O)c2c(n1)n(C1OC(CO)[C@@H](O)[C@H]1O)c(=O)n2CC(O)CN1CCN(c2ccc(F)cc2)CC1 (stereo partly specified),–,–,–,–,16
820,CN(C)CCCn1c(=O)n(C2OC(CO)[C@@H](O)[C@H]2O)c2nc(N)nc(O)c21 (stereo partly specified),–,–,194,63,83
–,Nc1nc(O)c2c(n1)n(C1OC(CO)[C@@H](O)[C@H]1O)c(=O)n2Cc1ccccc1 (stereo partly specified),–,–,6,–,110
–,COc1ccc(CCNCC(O)Cn2c(=O)n(C3OC(CO)[C@@H](O)[C@H]3O)c3nc(N)nc(O)c32)cc1OC (stereo partly specified),–,–,–,–,3
485,C=CCSc1nc2c(O)nc(N)nc2n1C1OC(CO)[C@@H](O)[C@H]1O (stereo partly specified),–,–,107,57,107
–,[N-]=[N+]=NCC(O)Cn1c(=O)n(C2OC(CO)[C@@H](O)[C@H]2O)c2nc(N)nc(O)c21 (stereo partly specified),–,–,39,–,91
–,Nc1nc(O)c2c(n1)n(C1OC(CO)[C@@H](O)[C@H]1O)c(=O)n2Cc1ccc(Cl)cc1 (stereo partly specified),27,180,14,–,15
–,CC1(C)O[C@@H]2[C@H](O1)[C@@H](CO)O[C@H]2n1c(=O)n(C/C=C/c2ccccc2)c2c(O)nc(N)nc21,–,–,–,10,16
52,Cn1c(=O)n(C2OC(CI)[C@@H](O)[C@H]2O)c2nc(N)nc(O)c21 (stereo partly specified),–,–,–,4,32
–,C=CCn1c(=O)n(CCC(COCc2ccccc2)COCc2ccccc2)c2nc(N)nc(O)c21,–,–,7,–,68
–,C=CCn1c(=O)n([C@@H]2O[C@H](CO)[C@H]3OC(CCC)(CCC)O[C@H]32)c2nc(N)nc(O)c21,56,11,4,38,123
–,NCC(O)Cn1c(=O)n(C2OC(CO)[C@@H](O)[C@H]2O)c2nc(N)nc(O)c21 (stereo partly specified),–,–,28,–,110
20,C=CCn1c(=S)n(C2OC(CO)[C@@H](O)[C@H]2O)c2nc(N)nc(O)c21 (stereo partly specified),–,–,1,151,100
–,C=CCn1c(=O)n(CCCCCCCC)c2nc(N)nc(O)c21,–,–,37,–,130

SMILES,EC50 (Mus musculus [1]) [µM],Max response (YAC-1 [2]) [%],EC50 (YAC-1 [3]) [µM],EC50 (Mus musculus [4]) [µM],Max response (Mus musculus [5]) [%],Max response (Mus musculus [6]) [%]
C=CCn1c(=[Se])n(C2OC(CO)[C@@H](O)[C@H]2O)c2nc(N)nc(O)c21 (stereo partly specified),118,–,–,15,107,70
